Laboratory results published in ChEMBL document CHEMBL2163271, “Antitumor agents 295. E-ring hydroxylated antofine and cryptopleurine analogues as antiproliferative agents: design, synthesis, and mechanistic studies” (J Med Chem, 2012).
Activity calls are given as the source filed them. The rule behind the calls is not given here.

Assays:
MRC5 = test: Cytotoxicity against human MRC5 cells assessed as cell viability after 48 hrs by SRB assay; assay type: functional, cell-based; settings: MRC5, 48 h
A549 [1] = test: Downregulation of XIAP mRNA expression in human A549 cells by microarray analysis relative to control; assay type: functional
Outline: (§1)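 Gene expression profiling of treated versus untreated A549 cells, with pathways analysed in the MetaCore database.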

A549 [2] = test: Downregulation of PECALM mRNA expression in human A549 cells by microarray analysis relative to control; assay type: functional; outline: as §1
A549 [3] = test: Downregulation of CDK11 mRNA expression in human A549 cells by microarray analysis relative to control; assay type: functional; outline: as §1
A549 [4] = test: Downregulation of beta-catenin expression in human A549 cells at 3.6 nM after 48 hrs by RT-PCR analysis
A549 [5] = test: Downregulation of PI3K reg class 1A mRNA expression in human A549 cells by microarray analysis relative to control; assay type: functional; outline: as §1
A549 [6] = test: Downregulation of EEA1 mRNA expression in human A549 cells by microarray analysis relative to control; assay type: functional; outline: as §1
A549 [7] = test: Cytotoxicity against human A549 cells assessed as decrease in cell number at 60 nM after 48 hrs by inverted phase-contrast microscopy; assay type: functional, cell-based
Outline: (§2)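 A549 cells exposed to a rising concentration series for 48 h, including 60 nM. Cells were viewed under an inverted phase-contrast microscope and photographed, and cell number and morphology were scored by eye.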

A549 [8] = test: Downregulation of DYRK2 mRNA expression in human A549 cells by microarray analysis relative to control; assay type: functional; outline: as §1
A549 [9] = test: Downregulation of rabaptin-5 mRNA expression in human A549 cells by microarray analysis relative to control; assay type: functional; outline: as §1
A549 [10] = test: Downregulation of FRS2 mRNA expression in human A549 cells by microarray analysis relative to control; assay type: functional; outline: as §1
A549 [11] = test: Downregulation of fibronectin mRNA expression in human A549 cells by microarray analysis relative to control; assay type: functional; outline: as §1
A549 [12] = test: Downregulation of casein kinase 1 mRNA expression in human A549 cells by microarray analysis relative to control; assay type: functional; outline: as §1
A549 [13] = test: Downregulation of PLAU mRNA expression in human A549 cells by microarray analysis relative to control; assay type: functional; outline: as §1
A549 [14] = test: Downregulation of FBXW mRNA expression in human A549 cells by microarray analysis relative to control; assay type: functional; outline: as §1
A549 [15] = test: Cytotoxicity against human A549 cells assessed as cell viability after 48 hrs by SRB assay; assay type: functional, cell-based; settings: A549, 48 h
[16] = Cytotoxicity against human CL1-5 cells assessed as cell viability after 48 hrs by SRB assay; assay type: functional, cell-based; settings: CL1-5, 48 h
Outline: (§3)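 Human NSCLC lines (CL1-0, CL1-5, PC9, PC9IR) exposed to increasing compound concentrations for 48 h. Growth read by sulforhodamine B (SRB) staining, with IC50 in nM taken from the dose-response.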

A549 [17] = test: Downregulation of HSP90 mRNA expression in human A549 cells by microarray analysis relative to control; assay type: functional; outline: as §1
DU-145 = test: Cytotoxicity against human DU145 cells after 2 hrs by methylene blue staining-based spectrophotometric analysis; assay type: functional, cell-based; settings: DU-145, 2 h
A549 [18] = test: Downregulation of beta-catenin mRNA expression in human A549 cells by microarray analysis relative to control
A549 [19] = test: Downregulation of collagen 4 mRNA expression in human A549 cells by microarray analysis relative to control; assay type: functional; outline: as §1
A549 [20] = test: Downregulation of SAP18 mRNA expression in human A549 cells by microarray analysis relative to control; assay type: functional; outline: as §1
A549 [21] = test: Downregulation of SKP2 mRNA expression in human A549 cells by microarray analysis relative to control; assay type: functional; outline: as §1
[22] = Cytotoxicity against human CL1-0 cells assessed as cell viability after 48 hrs by SRB assay; assay type: functional, cell-based; settings: CL1-0, 48 h; outline: as §3
A549 [23] = test: Cytotoxicity against human A549 cells after 2 hrs by methylene blue staining-based spectrophotometric analysis; assay type: functional, cell-based; settings: A549, 2 h
A549 [24] = test: Downregulation of myosin 5b mRNA expression in human A549 cells by microarray analysis relative to control; assay type: functional; outline: as §1
A549 [25] = test: Downregulation of beta-catenin protein expression in human A549 cells at 3.6 to 100 nM after 48 hrs by Western blot analysis
KB = test: Cytotoxicity against human KB cells after 2 hrs by methylene blue staining-based spectrophotometric analysis; assay type: functional, cell-based
[26] = Cytotoxicity against human KBVIN cells overexpressing P-gp after 2 hrs by methylene blue staining-based spectrophotometric analysis; assay type: functional, cell-based
A549 [27] = test: Downregulation of Eps 15 mRNA expression in human A549 cells by microarray analysis relative to control; assay type: functional; outline: as §1
[28] = Cytotoxicity against human PC9IR cells assessed as cell viability after 48 hrs by SRB assay; assay type: functional, cell-based; outline: as §3
A549 [29] = test: Downregulation of VTI1B mRNA expression in human A549 cells by microarray analysis relative to control; assay type: functional; outline: as §1
A549 [30] = test: Downregulation of syntazin 7 mRNA expression in human A549 cells by microarray analysis relative to control; assay type: functional; outline: as §1
A549 [31] = test: Cytotoxicity against human A549 cells assessed as effect on cell morphology at 60 nM after 48 hrs by inverted phase-contrast microscopy; assay type: functional, cell-based; outline: as §2
A549 [32] = test: Downregulation of HSP90 protein expression in human A549 cells at 3.6 to 100 nM after 48 hrs by Western blot analysis; assay type: functional, cell-based
Outline: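 A549 cells treated with graded compound concentrations for 48 h. Whole-cell extracts were immunoblotted with antibody against HSP90.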

A549 [33] = test: Downregulation of cyclin D protein expression in human A549 cells at 3.6 to 100 nM after 48 hrs by Western blot analysis; assay type: functional, cell-based
A549 [34] = test: Downregulation of PLEKHA8 mRNA expression in human A549 cells by microarray analysis relative to control; assay type: functional; outline: as §1
A549 [35] = test: Downregulation of HSP90 expression in human A549 cells at 3.6 nM after 48 hrs by RT-PCR analysis; assay type: functional, cell-based
Outline: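 A549 cells exposed at 3.6 nM for 48 h. Transcript levels were measured by RT-PCR and compared with untreated cells.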

A549 [36] = test: Downregulation of cAMP dependent PKA cat mRNA expression in human A549 cells by microarray analysis relative to control; assay type: functional; outline: as §1
A549 [37] = test: Upregulation of ubiquitin mRNA expression in human A549 cells by microarray analysis relative to control; assay type: functional; outline: as §1
PC-9 = test: Cytotoxicity against human PC9 cells assessed as cell viability after 48 hrs by SRB assay; assay type: functional, cell-based; settings: PC-9, 48 h; outline: as §3
A549 [38] = test: Downregulation of SNAP-25 mRNA expression in human A549 cells by microarray analysis relative to control; assay type: functional; outline: as §1
A549 [39] = test: Downregulation of PI3K cat class 1A mRNA expression in human A549 cells by microarray analysis relative to control; assay type: functional; outline: as §1
SK-BR-3 = test: Cytotoxicity against human SKBR3 cells after 2 hrs by methylene blue staining-based spectrophotometric analysis; assay type: functional, cell-based; settings: SK-BR-3, 2 h

## COc1ccc2c3c(c4cc(OC)c(OC)cc4c2c1)C[C@H]1C[C@H](O)CCN1C3
MRC5
  IC50: 98 nM
A549 [1]
  fold change (FC): <10
A549 [2]
  fold change (FC): <10
A549 [3]
  fold change (FC): <10
A549 [4]
  Activity: Active
A549 [5]
  fold change (FC): <10
A549 [6]
  fold change (FC): <10
A549 [7]
  Activity: Active
A549 [8]
  fold change (FC): <10
A549 [9]
  fold change (FC): <10
A549 [10]
  fold change (FC): <10
A549 [11]
  fold change (FC): <10
A549 [12]
  fold change (FC): <10
A549 [13]
  fold change (FC): <10
A549 [14]
  fold change (FC): <10
A549 [15]
  IC50: 9 nM
[16]
  IC50: 8.7 nM
A549 [17]
  fold change (FC): <10
DU-145
  IC50: 11 nM
A549 [18]
  fold change (FC): <10
A549 [19]
  fold change (FC): <10
A549 [20]
  fold change (FC): <10
A549 [21]
  fold change (FC): <10
[22]
  IC50: 58.4 nM
A549 [23]
  IC50: 22 nM
A549 [24]
  fold change (FC): <10
A549 [25]
  Activity: Active
KB
  IC50: 23 nM
[26]
  IC50: 25 nM
A549 [27]
  fold change (FC): <10
[28]
  IC50: 43.2 nM
A549 [29]
  fold change (FC): <10
A549 [30]
  fold change (FC): <10
A549 [31]
  Activity: inactive
A549 [32]
  Activity: Active
A549 [33]
  Activity: Active
A549 [34]
  fold change (FC): <10
A549 [35]
  Activity: Active
A549 [36]
  fold change (FC): <10
A549 [37]
  fold change (FC): >10
PC-9
  IC50: 8.2 nM
A549 [38]
  fold change (FC): <10
A549 [39]
  fold change (FC): <10
SK-BR-3
  IC50: 72 nM
